What was measured:
[1] = biological target: T1, Bifunctional dihydrofolate reductase-thymidylate synthase (Toxoplasma gondii, UniProt Q07422); assay: Inhibitory activity against Dihydrofolate reductase from Toxoplasma gondii was evaluated using 90 uM dihydrofolic acid as substrate
T1 sequence (Q07422 whole entry): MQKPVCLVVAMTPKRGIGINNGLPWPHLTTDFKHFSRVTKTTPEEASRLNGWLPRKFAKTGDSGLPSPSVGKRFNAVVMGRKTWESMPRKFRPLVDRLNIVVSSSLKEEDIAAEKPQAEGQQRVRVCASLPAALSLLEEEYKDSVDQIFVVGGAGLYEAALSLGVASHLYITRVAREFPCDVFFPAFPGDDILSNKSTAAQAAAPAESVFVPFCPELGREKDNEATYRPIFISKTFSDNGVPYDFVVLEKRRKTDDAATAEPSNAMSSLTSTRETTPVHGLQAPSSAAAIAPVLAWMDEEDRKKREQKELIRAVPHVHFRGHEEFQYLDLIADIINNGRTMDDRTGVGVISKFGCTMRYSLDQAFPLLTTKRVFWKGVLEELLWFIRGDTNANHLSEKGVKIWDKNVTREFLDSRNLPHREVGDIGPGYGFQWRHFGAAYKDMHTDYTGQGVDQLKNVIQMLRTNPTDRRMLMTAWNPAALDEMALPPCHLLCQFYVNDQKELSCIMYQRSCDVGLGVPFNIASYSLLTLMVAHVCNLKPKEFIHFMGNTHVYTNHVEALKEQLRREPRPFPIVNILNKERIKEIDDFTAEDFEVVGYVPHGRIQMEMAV

[2] = tested on: Mus musculus; assay: Number of M5076 reticulum cell sarcoma bearing mice survived among the tested (5) on day 24 after treating with compound dose of 3.125 mg/Kg/day; format: functional
Procedure, shortened: (§1)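 BDF1 female mice in groups of 5 received 10^6 M5076 cells im into the left leg on day 0. Drug was dissolved in 10-20% DMSO in arachis oil and given ip daily on days 1-17; controls got vehicle only. Tumor volumes were measured on days 12, 16, 20 and 24. T/C = test/control tumor volume ×100.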

[3] = tested on: Mus musculus; assay: Antitumor activity expressed as a ratio of tumor volumes of test (T) animals compared to control (C) animals(100) at a dose of 3.125 mg/kg/day; format: functional; procedure, shortened: as §1
[4] = tested on: Mus musculus; assay: Antitumor activity expressed as a ratio of tumor volumes of test (T) animals compared to control (C) animals(100) at a dose of 12.5 mg/kg/day; format: functional; procedure, shortened: as §1
[5] = tested on: Mus musculus; assay: Number of M5076 reticulum cell sarcoma bearing mice survived among the tested (5) on day 24 after treating with compound dose of 12.5 mg/Kg/day; format: functional; procedure, shortened: as §1
[6] = tested on: Mus musculus; assay: Number of M5076 reticulum cell sarcoma bearing mice survived among the tested (5) on day 24 after treating with compound dose of 25 mg/Kg/day; format: functional; procedure, shortened: as §1
[7] = tested on: Mus musculus; assay: Antitumor activity expressed as a ratio of tumor volumes of test (T) animals compared to control (C) animals(100) at a dose of 25 mg/kg/day; format: functional; procedure, shortened: as §1

SMILES: CCc1nc(N)nc(N)c1-c1ccc(NCc2ccccc2)c([N+](=O)[O-])c1
- IC50 [1]: 19 nM

SMILES: CCc1nc(N)nc(N)c1-c1ccc(NCc2ccc(C(=O)O)cc2)c([N+](=O)[O-])c1
- IC50 [1]: 1.8 nM

SMILES: CCc1nc(N)nc(N)c1-c1ccc(NCc2ccc(C(=O)NC(CCC(=O)O)C(=O)O)cc2)c([N+](=O)[O-])c1 (stereo not drawn)
- IC50 [1]: 6.2 nM

SMILES: CN(Cc1cnc2nc(N)nc(N)c2n1)c1ccc(C(=O)N[C@@H](CCC(=O)O)C(=O)O)cc1 [METHOTREXATE]
- Survivors [2]: 5
- T/C [3]: 92%

SMILES: CCc1nc(N)nc(N)c1-c1ccc(NCc2ccc(S(N)(=O)=O)cc2)c([N+](=O)[O-])c1
- IC50 [1]: 5.8 nM

SMILES: CCc1nc(N)nc(N)c1-c1ccc(NCc2ccc(C3OCCO3)cc2)c([N+](=O)[O-])c1
- IC50 [1]: 15 nM

SMILES: CCc1nc(N)nc(N)c1-c1ccc(NCc2ccc(C(=O)N(C)C)cc2)c([N+](=O)[O-])c1
- IC50 [1]: 7.9 nM

SMILES: CCOC(=O)CCC(NC(=O)c1ccc(CNc2ccc(-c3c(N)nc(N)nc3CC)cc2[N+](=O)[O-])cc1)C(=O)OCC (stereo not drawn)
- IC50 [1]: 7.1 nM

SMILES: CCc1nc(N)nc(N)c1-c1ccc(NCc2ccc(C(=O)NC)cc2)c([N+](=O)[O-])c1
- IC50 [1]: 4.3 nM

SMILES: CCc1nc(N)nc(N)c1-c1ccc(N(C)Cc2ccc(C3=NC(C)(C)CO3)cc2)c([N+](=O)[O-])c1
- IC50 [1]: 14 nM

SMILES: CCc1nc(N)nc(N)c1-c1ccc(N(C)Cc2ccc(C(=O)NC)cc2)c([N+](=O)[O-])c1
- T/C [4]: 15%
- Survivors [5]: 5
- IC50 [1]: 7.4 nM

SMILES: CCc1nc(N)nc(N)c1-c1ccc(NCc2ccc(C(=O)N3CCCCC3)cc2)c([N+](=O)[O-])c1
- IC50 [1]: 140 nM

SMILES: CCc1nc(N)nc(N)c1-c1ccc(NCc2ccc(C(N)=O)cc2)c([N+](=O)[O-])c1
- IC50 [1]: 3.7 nM

SMILES: Cc1nc(N)nc(N)c1-c1ccc(Cl)c(Cl)c1 [METOPRINE]
- Survivors [2]: 1
- T/C [3]: <8%

SMILES: CCc1nc(N)nc(N)c1-c1ccc(N(C)Cc2ccccc2)c([N+](=O)[O-])c1
- Survivors [6]: 5
- T/C [7]: 37%

SMILES: CCc1nc(N)nc(N)c1-c1ccc(N(C)Cc2ccc(C(=O)O)cc2)c([N+](=O)[O-])c1
- T/C [4]: 100%
- Survivors [5]: 5
- IC50 [1]: 3.1 nM

Source: ChEMBL document CHEMBL1130351, “Nonclassical 2,4-diamino-5-aryl-6-ethylpyrimidine antifolates: activity as inhibitors of dihydrofolate reductase from Pneumocystis carinii and Toxoplasma gondii and as antitumor agents” (J Med Chem, 1997)
